From ChEMBL document CHEMBL3044563, “Alternethanoxins A and B, polycyclic ethanones produced by Alternaria sonchi , potential mycoherbicides for Sonchus arvensis biocontrol” (2009)
Calls of active or inactive are those of the source. No cut-off for these calls is given here.

How the values were obtained:
[1] = tested on: Bacillus subtilis; experiment: Antibacterial activity against Bacillus subtilis at 100 ug/disk; type: functional, organism-based
Procedure, shortened: (§1)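 Test organisms were S. cerevisiae (antifungal) and X. campestris, E. coli and B. subtilis (antibacterial). Compound applied to a disk at 100 μg per disk, following a previously described disk method.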

[2] = tested on: Sonchus arvensis; experiment: Phytotoxicity against Sonchus arvensis (field sow-thistle) assessed as necrotic lesions at 1 mg/mL at 24 degC measured after 2 days by leaf disk-puncture assay; type: functional
Procedure, shortened: (§2)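 Plants were raised in a greenhouse from underground shoot pieces or seeds. 10 mm disks were cut with a cork borer from well-expanded leaves, laid on moist filter paper and punctured centrally with a needle. Compound was predissolved in EtOH and diluted with water (final 5% v/v EtOH), and a 10 μL droplet was applied. Disks were incubated at 24 °C under a 12 h photoperiod, and necrotic lesion diameter (mm) was measured after 2 days.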

[3] = tested on: Amaranthus retroflexus; experiment: Phytotoxicity against Amaranthus rethroflexus assessed as necrotic lesion diameter at 2 mg/mL at 24 degC measured after 2 days by leaf disk-puncture assay; type: functional; procedure, shortened: as §2
[4] = tested on: Escherichia coli; experiment: Antibacterial activity against Escherichia coli at 100 ug/disk; type: functional, organism-based; procedure, shortened: as §1
[5] = tested on: Phleum pratense; experiment: Phytotoxicity against Phleum pratense (timothy grass) assessed as necrotic lesion diameter at 2 mg/mL at 24 degC measured after 2 days by leaf disk-puncture assay; type: functional; procedure, shortened: as §2
[6] = tested on: Saccharomyces cerevisiae; experiment: Antifungal activity against Saccharomyces cerevisiae at 100 ug/disk; type: functional, organism-based; procedure, shortened: as §1
[7] = tested on: Sonchus arvensis; experiment: Phytotoxicity against Sonchus arvensis (field sow-thistle) assessed as necrotic lesion diameter at 4 mg/mL at 24 degC measured after 2 days by leaf disk-puncture assay; type: functional; procedure, shortened: as §2
[8] = tested on: Xanthomonas campestris; experiment: Antibacterial activity against Xanthomonas campestris at 100 ug/disk; type: functional, organism-based; procedure, shortened: as §1
[9] = tested on: Aegopodium podagraria; experiment: Phytotoxicity against Aegopodium podagraria (bishop's weed) assessed as necrotic lesion diameter at 2 mg/mL at 24 degC measured after 2 days by leaf disk-puncture assay; type: functional; procedure, shortened: as §2
[10] = tested on: Elymus repens; experiment: Phytotoxicity against Elymus repens (couch grass) assessed as necrotic lesion diameter at 2 mg/mL at 24 degC measured after 2 days by leaf disk-puncture assay; type: functional; procedure, shortened: as §2
[11] = tested on: Calendula officinalis; experiment: Phytotoxicity against Calendula officinalis assessed as necrotic lesion diameter at 2 mg/mL at 24 degC measured after 2 days by leaf disk-puncture assay; type: functional; procedure, shortened: as §2
[12] = tested on: Convolvulus arvensis; experiment: Phytotoxicity against Convolvulus arvensis assessed as necrotic lesion diameter at 2 mg/mL at 24 degC measured after 2 days by leaf disk-puncture assay; type: functional; procedure, shortened: as §2
[13] = tested on: Cirsium arvense; experiment: Phytotoxicity against Cirsium arvense (Canada thistle) assessed as necrotic lesion diameter at 2 mg/mL at 24 degC measured after 2 days by leaf disk-puncture assay; type: functional; procedure, shortened: as §2
[14] = tested on: Taraxacum officinale; experiment: Phytotoxicity against Taraxacum officinale (dandelion) assessed as necrotic lesion diameter at 2 mg/mL at 24 degC measured after 2 days by leaf disk-puncture assay; type: functional; procedure, shortened: as §2
[15] = tested on: Sonchus arvensis; experiment: Phytotoxicity against Sonchus arvensis (field sow-thistle) assessed as necrotic lesions at 2 mg/mL at 24 degC measured after 2 days by leaf disk-puncture assay; type: functional; procedure, shortened: as §2

Structure (SMILES) | Activity [1] | Activity [2] | Activity [3] | Activity [4] | Activity [5] | Activity [6] | Activity [7] | Activity [8] | Activity [9] | Activity [10] | Activity [11] | Activity [12] | Activity [13] | Activity [14] | Activity [15]
COc1cccc2c1[C@H](O)Oc1c(O)cc(C(C)=O)c(O)c1-2 [ALTERNETHANOXIN A] | inactive | Active | 1 mm | inactive | 1 mm | inactive | 4 mm | inactive | 1 mm | 1 mm | 1 mm | 1 mm | 1 mm | 1 mm | 
COc1ccc2oc3c(C(C)=O)cc(O)c4c3c2c1[C@@H](O)O4 [ALTERNETHANOXIN B] | inactive |  | 1 mm | inactive | 1 mm | inactive | 2 mm | inactive | 1 mm | 1 mm | 1 mm | 1 mm | 1 mm | 1 mm | Active
